Experimental data as given in ChEMBL document CHEMBL1124865, “Synthesis and biological evaluation of a series of parenteral 3'-quaternary ammonium cephalosporins” (J Med Chem, 1990).
Converted amounts (≈) assume the structure as drawn.

What was measured:
Pseudomonas aeruginosa [1] = assay: Antibacterial activity against Pseudomonas aeruginosa X528; assay type: functional
Escherichia coli [2] = assay: Antibacterial activity against Escherichia coli EC14; assay type: functional; conditions: Escherichia coli; read-out: MIC
Streptococcus pyogenes = assay: Antibacterial activity against Streptococcus pyogenes; assay type: functional
Enterobacter cloacae [3] = assay: Antibacterial activity against Enterobacter cloacae 265A; assay type: functional
Serratia marcescens = assay: Antibacterial activity against Serratia marcescens SE3; assay type: functional
Enterococcus faecium = assay: Antibacterial activity against Enterococcus faecium; assay type: functional; conditions: Enterococcus faecium; read-out: MIC
Pseudomonas aeruginosa [4] = assay: Antibacterial activity against Pseudomonas aeruginosa PS18; assay type: functional
Staphylococcus aureus [5] = assay: Antibacterial activity against penicillin G resistance Staphylococcus aureus; assay type: functional
Staphylococcus aureus [6] = assay: Antibacterial activity against penicillin G susceptible Staphylococcus aureus; assay type: functional
Streptococcus pneumoniae = assay: Antibacterial activity against Streptococcus pneumoniae; assay type: functional
Klebsiella pneumoniae [7] = assay: Antibacterial activity against Klebsiella pneumoniae X26; assay type: functional; conditions: Klebsiella pneumoniae; read-out: MIC
Canis familiaris = assay: Percent of dose in dogs urine at the dose of 60 mg/kg.; assay type: functional, Canis lupus familiaris
Procedure, shortened: (§1)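 Overnight-fasted female mongrel dogs with a Foley bladder catheter; bolus into the cephalic vein. Plasma and urine collected before dosing and over 24 h after. Antibacterial activity measured by microbiological assay.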

[8] = Terminal half life in dogs at the dose of 60 mg/kg.; assay type: ADME, organism-based, Canis lupus familiaris; set-up: dose 60 mg/kg; conditions: dog, in vivo; procedure, shortened: as §1
Enterobacter cloacae [9] = assay: Antibacterial activity against Enterobacter cloacae EB5; assay type: functional
Escherichia coli [10] = assay: Antibacterial activity against Escherichia coli TEM; assay type: functional
Klebsiella pneumoniae [11] = assay: microbe, parasite or virus in culture; assay type: functional
Escherichia coli [12] = assay: In vitro relative hydrolysis rate against Escherichia coli IIIa; assay type: functional
Procedure, shortened: (§2)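 Spectrophotometric hydrolysis at 265 nm, substrate exposed to partially purified cell-free β-lactamase preparations; rate expressed as percentage of the cephaloridine rate.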

Escherichia coli [13] = assay: In vivo efficacy against Escherichia coli infected mice treated at 1 hr and 5 hr post infection; assay type: functional
Staphylococcus aureus [14] = assay: In vivo efficacy against Staphylococcus aureus infections in mice; assay type: functional
Enterobacter cloacae [15] = assay: In vitro relative hydrolysis rate against Enterobacter Ia; assay type: functional; procedure, shortened: as §2
Escherichia coli [16] = assay: In vivo efficacy against Escherichia coli infections in mice; assay type: functional; conditions: Escherichia coli; read-out: MIC
Staphylococcus aureus [17] = assay: In vitro relative hydrolysis rate against Staphylococcus aureus; assay type: functional; procedure, shortened: as §2
Pseudomonas aeruginosa [18] = assay: In vivo efficacy against Pseudomonas aeruginosa infected mice treated at 1 hr and 5 hr post infection; assay type: functional
Pseudomonas aeruginosa [19] = assay: In vivo efficacy against Pseudomonas aeruginosa infections in mice; assay type: functional
Pseudomonas aeruginosa [20] = assay: In vitro relative hydrolysis rate against Pseudomonas Id; assay type: functional; procedure, shortened: as §2
Staphylococcus aureus [21] = assay: In vivo efficacy against Staphylococcus aureus infected mice treated at 1 hr and 5 hr post infection; assay type: functional
Klebsiella pneumoniae [22] = assay: In vitro relative hydrolysis rate against Klebsiella IV; assay type: functional; procedure, shortened: as §2
Cavia porcellus [23] = organism: Cavia porcellus; assay: In vitro relative anticholinergic potential in isolated guinea pig trachea; assay type: functional
Procedure, shortened: (§3)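 Guinea pig trachea in Krebs' solution at 37.5 °C, 95% O2/5% CO2, pH 7.4, 2 g resting tension. Cumulative carbachol log dose-response curve (3-fold steps) run before and 30 min after adding antagonist at 1 mM. […] Tukey test on log2 dose ratios.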

[24] = In vitro dose required for anticholinergic activity in isolated guinea pig trachea; assay type: functional
Cavia porcellus [25] = organism: Cavia porcellus; assay: In vitro relative anticholinergic activity in isolated guinea pig trachea; assay type: functional; conditions: read-out: pA2 (converted); procedure, shortened: as §3
[26] = Pseudomonas aeruginosa, read-out: MIC
[27] = Streptococcus pyogenes, read-out: MIC
[28] = Enterobacter cloacae, read-out: MIC
[29] = Serratia marcescens, read-out: MIC
[30] = Staphylococcus aureus, read-out: MIC
[31] = Streptococcus pneumoniae, read-out: MIC
[32] = Escherichia coli, read-out: MIC
[33] = Klebsiella pneumoniae, read-out: MIC
[34] = Escherichia coli, read-out: ED50
[35] = Pseudomonas aeruginosa, read-out: ED50
[36] = Staphylococcus aureus, read-out: ED50

Row | SMILES | MIC (Pseudomonas aeruginosa [1]; [26]) | MIC (Escherichia coli [2]) | MIC (Streptococcus pyogenes; [27]) | MIC (Enterobacter cloacae [3]; [28]) | MIC (Serratia marcescens; [29]) | MIC (Enterococcus faecium) | MIC (Pseudomonas aeruginosa [4]; [26]) | MIC (Staphylococcus aureus [5]; [30]) | MIC (Staphylococcus aureus [6]; [30]) | MIC (Streptococcus pneumoniae; [31]) | MIC (Klebsiella pneumoniae [7]) | Percent of dose recovered in urine (Canis familiaris) | half-life [8] | MIC (Enterobacter cloacae [9]; [28]) | MIC (Escherichia coli [10]; [32]) | MIC (Klebsiella pneumoniae [11]; [33]) | Hydrolysis rate (Escherichia coli [12]) | Hydrolysis rate (Enterobacter cloacae [15]) | MIC (Escherichia coli [16]) | Hydrolysis rate (Staphylococcus aureus [17]) | further results
1 | CO/N=C(\C(=O)N[C@@H]1C(=O)N2C(C(=O)[O-])=C(C[n+]3cccc4occc43)CS[C@H]12)c1csc(N)n1 | 4 µg/mL (≈ 7.77 µM) | 0.06 µg/mL (≈ 0.117 µM) | 0.06 µg/mL (≈ 0.117 µM) | 4 µg/mL (≈ 7.77 µM) | 0.25 µg/mL (≈ 0.486 µM) | 32 µg/mL (≈ 62.2 µM) | 8 µg/mL (≈ 15.5 µM) | 4 µg/mL (≈ 7.77 µM) | 0.5 µg/mL (≈ 0.972 µM) | 0.06 µg/mL (≈ 0.117 µM) | 0.06 µg/mL (≈ 0.117 µM) | 78% | 1.67 h | 0.5 µg/mL (≈ 0.972 µM) | 0.06 µg/mL (≈ 0.117 µM) | 8 µg/mL (≈ 15.5 µM) | – | – | – | – | –
2 | CO/N=C(\C(=O)N[C@@H]1C(=O)N2C(C(=O)[O-])=C(C[n+]3ccc(CC(=O)NO)cc3)CS[C@H]12)c1csc(N)n1 (stereo in doubt; 9) | – | 0.03 µg/mL (≈ 0.0548 µM) | – | – | – | 128 µg/mL (≈ 234 µM) | – | – | – | – | 0.03 µg/mL (≈ 0.0548 µM) | – | – | – | – | – | 0.1 | 0.2 | 0.03 µg/mL (≈ 0.0548 µM) | 6.9 | MIC (Pseudomonas aeruginosa [1]): 8 µg/mL (≈ 14.6 µM); MIC (Streptococcus pyogenes): 0.03 µg/mL (≈ 0.0548 µM); MIC (Enterobacter cloacae [3]): 32 µg/mL (≈ 58.4 µM); MIC (Serratia marcescens): 0.125 µg/mL (≈ 0.228 µM); ED50 (Escherichia coli [13]): <0.3 mg/kg; MIC (Pseudomonas aeruginosa [4]): 4 µg/mL (≈ 7.3 µM); MIC (Staphylococcus aureus [14]): 1 µg/mL (≈ 1.83 µM); MIC (Staphylococcus aureus [5]): 4 µg/mL (≈ 7.3 µM); MIC (Staphylococcus aureus [6]): 2 µg/mL (≈ 3.65 µM); ED50 (Pseudomonas aeruginosa [18]): 39 mg/kg; MIC (Streptococcus pneumoniae): 0.03 µg/mL (≈ 0.0548 µM); MIC (Pseudomonas aeruginosa [19]): 16 µg/mL (≈ 29.2 µM); Hydrolysis rate (Pseudomonas aeruginosa [20]): 0.1; ED50 (Staphylococcus aureus [21]): 1 mg/kg; MIC (Enterobacter cloacae [9]): 0.25 µg/mL (≈ 0.457 µM); MIC (Escherichia coli [10]): 0.03 µg/mL (≈ 0.0548 µM); MIC (Klebsiella pneumoniae [11]): 4 µg/mL (≈ 7.3 µM); Hydrolysis rate (Klebsiella pneumoniae [22]): 1.2
3 | CO/N=C(\C(=O)N[C@@H]1C(=O)N2C(C(=O)[O-])=C(C[n+]3ccc4sc(C(=O)O)cc4c3)CS[C@H]12)c1csc(N)n1 | 2 µg/mL (≈ 3.48 µM) | < 0.008 µg/mL | < 0.008 µg/mL | 32 µg/mL (≈ 55.7 µM) | 0.06 µg/mL (≈ 0.104 µM) | > 128 µg/mL | 8 µg/mL (≈ 13.9 µM) | 16 µg/mL (≈ 27.8 µM) | 2 µg/mL (≈ 3.48 µM) | < 0.008 µg/mL | < 0.008 µg/mL | 98% | 1.5 h | 0.06 µg/mL (≈ 0.104 µM) | 0.03 µg/mL (≈ 0.0522 µM) | 4 µg/mL (≈ 6.96 µM) | – | – | – | – | RAP (Cavia porcellus [23]): 2; Dose ratio [24]: 1.52
4 | CO/N=C(\C(=O)N[C@@H]1C(=O)N2C(C(=O)[O-])=C(C[n+]3ccc4nc(C)sc4c3)CS[C@H]12)c1csc(N)n1 | 8 µg/mL (≈ 14.7 µM) | – | 0.015 µg/mL (≈ 0.0275 µM) | 16 µg/mL (≈ 29.3 µM) | 0.25 µg/mL (≈ 0.458 µM) | 128 µg/mL (≈ 235 µM) | 8 µg/mL (≈ 14.7 µM) | 4 µg/mL (≈ 7.33 µM) | 1 µg/mL (≈ 1.83 µM) | – | – | – | – | – | – | 1 µg/mL (≈ 1.83 µM) | – | – | – | – | Kb (Cavia porcellus [25]): 955 µM; RAP (Cavia porcellus [23]): 5
5 | CO/N=C(\C(=O)N[C@@H]1C(=O)N2C(C(=O)[O-])=C(C[n+]3ccc4occc4c3)CS[C@H]12)c1csc(N)n1 | 1 µg/mL (≈ 1.94 µM) | 0.015 µg/mL (≈ 0.0292 µM) | < 0.008 µg/mL | 4 µg/mL (≈ 7.77 µM) | 0.03 µg/mL (≈ 0.0583 µM) | > 128 µg/mL | 2 µg/mL (≈ 3.89 µM) | 4 µg/mL (≈ 7.77 µM) | 0.5 µg/mL (≈ 0.972 µM) | < 0.008 µg/mL | 0.015 µg/mL (≈ 0.0292 µM) | 94% | 1.33 h | 0.06 µg/mL (≈ 0.117 µM) | 0.03 µg/mL (≈ 0.0583 µM) | 4 µg/mL (≈ 7.77 µM) | – | – | 0.015 µg/mL (≈ 0.0292 µM) | – | ED50 (Escherichia coli [13]; [34]): < 0.6 mg/kg; MIC (Staphylococcus aureus [14]; [30]): 1 µg/mL (≈ 1.94 µM); ED50 (Pseudomonas aeruginosa [18]; [35]): 18 mg/kg; MIC (Pseudomonas aeruginosa [19]; [26]): 4 µg/mL (≈ 7.77 µM); ED50 (Staphylococcus aureus [21]; [36]): < 0.6 mg/kg
6 | CO/N=C(\C(=O)N[C@@H]1C(=O)N2C(C(=O)[O-])=C(C[n+]3cccc4ccsc43)CS[C@H]12)c1csc(N)n1 | 4 µg/mL (≈ 7.54 µM) | 0.03 µg/mL (≈ 0.0565 µM) | 0.03 µg/mL (≈ 0.0565 µM) | 4 µg/mL (≈ 7.54 µM) | 0.06 µg/mL (≈ 0.113 µM) | 128 µg/mL (≈ 241 µM) | 8 µg/mL (≈ 15.1 µM) | 2 µg/mL (≈ 3.77 µM) | 1 µg/mL (≈ 1.88 µM) | 0.03 µg/mL (≈ 0.0565 µM) | 0.03 µg/mL (≈ 0.0565 µM) | – | – | 0.125 µg/mL (≈ 0.236 µM) | 0.06 µg/mL (≈ 0.113 µM) | 4 µg/mL (≈ 7.54 µM) | 0.5 | 0.1 | 0.015 µg/mL (≈ 0.0283 µM) | 9.6 | ED50 (Escherichia coli [13]; [34]): 0.05 mg/kg; MIC (Staphylococcus aureus [14]; [30]): 1 µg/mL (≈ 1.88 µM); ED50 (Pseudomonas aeruginosa [18]; [35]): 13.5 mg/kg; MIC (Pseudomonas aeruginosa [19]; [26]): 4 µg/mL (≈ 7.54 µM); Hydrolysis rate (Pseudomonas aeruginosa [20]): 0; ED50 (Staphylococcus aureus [21]; [36]): 0.8 mg/kg; Hydrolysis rate (Klebsiella pneumoniae [22]): 1.5
